{"data": "Results from different studies", "target": "Serine/threonine-protein kinase pim-1 (PIM1, Homo sapiens, UniProt P11309)", "note": "Each line is one published result; the experiments were not run side by side."}
{"Structure (SMILES)": "CNC(=O)c1ccc(Nc2ncc(C(F)(F)F)c(NCc3nccnc3N(C)S(C)(=O)=O)n2)cc1", "observed": "cell-free assay", "technique": "competition with immobilised ligand", "concentration": "0.1 µM", "remaining binding [%]": 93}
{"Structure (SMILES)": "CC(C)(C)c1ccc(-c2nc(CBr)nn2-c2cccc(O)c2)cc1", "observed": "cell-free assay", "technique": "competition with immobilised ligand", "concentration": "10 µM", "remaining binding [%]": 90}
{"Structure (SMILES)": "C[C@@H]1CN(c2ccc3ncc(-c4ccc5[nH]nc(C6CC6)c5c4)n3n2)C[C@H](C)O1", "observed": "binding", "technique": "competition with immobilised ligand", "concentration": "50 nM", "remaining binding [%]": 66}
{"Structure (SMILES)": "CN(C)c1nccc(-c2cnn3ncccc23)n1", "observed": "binding", "concentration": "1 µM", "remaining binding [%]": 81}
{"Structure (SMILES)": "CNC(=O)[C@@H]1CC[C@@H](n2c(-c3ccc4cnccc4c3)nc3ccc(C(=O)NCc4cccc(C(N)=O)c4)cc32)C1", "observed": "binding", "technique": "competition with immobilised ligand", "concentration": "1 µM", "remaining binding [%]": 100}
{"Structure (SMILES)": "C[C@H]1CCN(c2nccc(-c3cnn4ncccc34)n2)C1", "observed": "binding", "concentration": "1 µM", "remaining binding [%]": 83}
{"Structure (SMILES)": "CCCCN(CCCC)C(=O)CN1C[C@H](c2cc(OC)c3c(c2)OCO3)[C@@H](C(=O)O)[C@@H]1CC(C)(C)CCC", "observed": "cell-free assay", "technique": "competition with immobilised ligand", "concentration": "1 µM", "remaining binding [%]": 100}
{"Structure (SMILES)": "CCN1CCN(Cc2ccc(C(=O)Nc3ccc(C)c(Oc4ccc5c(c4)CC(=O)N5)c3)cc2C(F)(F)F)CC1", "observed": "binding", "technique": "competition with immobilised ligand", "concentration": "1 µM", "remaining binding [%]": 100}
{"Structure (SMILES)": "Cc1cnn2ncc(-c3ccnc(N(C)C)n3)c2c1", "observed": "binding", "concentration": "1 µM", "remaining binding [%]": 80}
{"Structure (SMILES)": "Cn1nc(C(=O)NCc2ccc(C(=O)O)cc2)cc1-c1ccc2[nH]ccc2c1", "observed": "cell-free assay", "technique": "competition with immobilised ligand", "concentration": "0.1 µM", "remaining binding [%]": 91}
{"Structure (SMILES)": "N[C@@H]1CCN(c2nccc(-c3cnn4ncccc34)n2)C1", "observed": "binding", "concentration": "1 µM", "remaining binding [%]": 100}
{"Structure (SMILES)": "O=C(c1ccc(Nc2nccc(-c3cc4ccccc4s3)n2)cc1)N1CCC(N2CCCC2)CC1", "observed": "binding", "technique": "competition with immobilised ligand", "concentration": "1 µM", "remaining binding [%]": 75}
{"Structure (SMILES)": "Cc1cc(C)c(-n2ccn3nc(-c4cccnc4)cc23)cc1NC(=O)c1cc(C#N)cc(S(F)(F)(F)(F)F)c1", "observed": "cell-free assay", "technique": "competition with immobilised ligand", "concentration": "0.1 µM", "remaining binding [%]": 92}
{"Structure (SMILES)": "O=C(NCC1CCOCC1)c1n[nH]cc1NC(=O)c1c(F)cccc1F", "observed": "binding", "technique": "competition with immobilised ligand", "concentration": "1 µM", "remaining binding [%]": 100}
{"Structure (SMILES)": "c1cncc(-c2cccc(Nc3nccc(NC4CCCCC4)n3)c2)c1", "observed": "binding", "technique": "competition with immobilised ligand", "concentration": "10 µM", "remaining binding [%]": 42}
{"Structure (SMILES)": "CN(CCCC(F)(F)F)c1nccc(-c2cnn3ncccc23)n1", "observed": "binding", "concentration": "1 µM", "remaining binding [%]": 98}
{"Structure (SMILES)": "CCC(=N\\O)/C(C)=C/c1ccc(F)cc1", "observed": "cell-free assay", "technique": "competition with immobilised ligand", "concentration": "1 µM", "remaining binding [%]": 85}
{"Structure (SMILES)": "O=C(c1ccc(Nc2ncc(Cl)c(-c3ccc(Cl)s3)n2)cc1)N1CCC(N2CCCC2)CC1", "observed": "binding", "technique": "competition with immobilised ligand", "concentration": "1 µM", "remaining binding [%]": 87}
{"Structure (SMILES)": "O=C1NC(c2ccccn2)Sc2ccccc21 (stereo not shown)", "observed": "cell-free assay", "technique": "competition with immobilised ligand", "concentration": "1 µM", "remaining binding [%]": 82}
{"Structure (SMILES)": "Cc1cnc(Nc2ccc(C(=O)N3CCC(N4CCCC4)CC3)cc2)nc1-c1cc2ccccc2s1", "observed": "binding", "technique": "competition with immobilised ligand", "concentration": "1 µM", "remaining binding [%]": 75}
{"Structure (SMILES)": "c1cnn2ncc(-c3ccnc(N4CCC45COC5)n3)c2c1", "observed": "binding", "concentration": "1 µM", "remaining binding [%]": 71}
{"Structure (SMILES)": "COc1ncc2cc3ccccc3nc2c1C#N", "observed": "cell-free assay", "technique": "competition with immobilised ligand", "concentration": "5 µM", "remaining binding [%]": 87}
{"Structure (SMILES)": "COc1cnc(Nc2cccc(S(N)(=O)=O)c2)nc1N1CCN(c2ccccc2)CC1", "observed": "binding", "technique": "competition with immobilised ligand", "concentration": "1 µM", "remaining binding [%]": 95}
{"Structure (SMILES)": "Nc1cnc(N2CCc3cc(S(=O)(=O)Nc4c(F)cc(Cl)cc4F)cc(N4CCCC4=O)c32)nc1", "observed": "cell-free assay", "technique": "competition with immobilised ligand", "concentration": "1 µM", "remaining binding [%]": 88}
{"Structure (SMILES)": "F[C@@H]1CCN(c2nccc(-c3cnn4ncccc34)n2)C1", "observed": "binding", "concentration": "1 µM", "remaining binding [%]": 100}
